# Experimental data as given in the RNAGym collection of RNA variant scans (doi:10.1038/s41586-018-0170-7).
# B1: tRNA (parent)
# chain: GUUCCGUUGGCGUAAUGGUAACGCGUCUCCCUCCUAAGGAGAAGACUGCGGGUUCGAGUCCCGUACGGAACG
# Variants of: B1
# Experiment: yeast fitness, log relative to wild type (ln ratio); higher = fitter; tRNA-Arg(CCU), competitive growth, 37 C, 1 M NaCl
# Procedure, shortened: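 A combinatorial tRNA-Arg(CCU) variant library was carried on a HIS3 centromeric plasmid in BY4742 lacking the chromosomal gene, from two independent transformations. Pools grew 4 generations in SC-HIS at 30 °C, then ~6.5 generations (~26.5 h) in SC-HIS 1M NaCl at 37 °C, with three outputs per input. Variants were counted by 125 bp paired-end Illumina sequencing. Fitness is ln of each genotype's generations (OD-scaled log2 output/input frequency, inverse-variance weighted across replicates) over the wild-type's.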
row,Variant,yeast fitness (ln)
1,G1A G6A C27U A69G A70U,-0.353
2,U2G G6A A69G A70G,-0.139
3,G1A C46U C66A A70U C71U,-0.171
4,G6A C66U A70G C71U,-0.358
5,G1A G6A C27U A69G A70U C71U,-0.504
6,G1A U2G G6U C27U A43C C66U A70U,-0.47
7,U2G G6U C27U A43C A69G A70G C71U,-0.35
8,G1A U2G A43C C66A A70G,-0.241
9,G1A U2G G6A C27U C46U A70G,-0.237
10,G6U A43C C46U C66A A69G A70U C71U,-0.314
11,G6A C27U A69G A70G,-0.12
12,U2G G6A C66A A70U C71U,-0.123
13,G1A U2G G6A A43C C46U,-0.111
14,G1A G6A C27U A43C C46U A69G C71U,-0.268
15,U2G C46U C66A A69G A70U C71U,-0.34
16,G1A U2G G6U A43C A70G,-0.263
17,U2C C27U C66U A69G A70G,-0.185
18,G1A U2C G6A C66U A69G C71U,-0.31
19,G1A C27U A43C C46U A69G C71U,-0.109
20,G1A U2G G6U C27U C46U C66U A69G A70U,-0.339
21,U2C A43C A70G C71U,-0.0158
22,G1A G6U C27U C46U C66U A70U C71U,-0.438
23,G1A G6A C27U A70G C71U,-0.332
24,G6U A43C C46U C66A A69G,0.0709

row,Variant,yeast fitness (ln)
1,U2G C27U A43C C66A A69G A70G,-0.42
2,U2C G6A C46U C66A A70G,-0.016
3,U2C G6A C46U C66A A70U,-0.067
4,U2C G6A A43C C46U,-0.0201
5,G6A C27U A43C C66U A69G A70G C71U,-0.371
6,G6A A43C C66U A69G A70G,-0.35
7,G1A U2C G6U C27U A43C A70G C71U,-0.22
8,U2G A43C C66U A69G A70U,-0.307
9,G1A U2C G6A C27U A70U C71U,-0.109
10,U2G G6A C27U C66U A69G A70U C71U,-0.4
11,U2G G6U,-0.0233
12,G1A U2G G6U A43C C66A A69G A70G C71U,-0.412
13,C46U C66U,-0.000909
14,U2C G6U C27U C66A A69G A70G C71U,-0.0793
15,U2G C66A A69G A70U,-0.131
16,G1A C27U A43C C71U,-0.0801
17,G1A G6A A43C C46U A69G A70U C71U,-0.473
18,U2G G6U C27U A43C C66U A69G A70U C71U,-0.411
19,G6A C71U,-0.23
20,G1A A43C C46U A69G A70U C71U,-0.33
21,G1A U2G G6U C27U A43C C46U C66U,-0.434
22,G1A U2G C27U A69G,-0.145
23,U2G C27U C46U,-0.0742
24,G1A U2C C27U,-0.0512

row,Variant,yeast fitness (ln)
1,G6A C27U A43C C46U C66U C71U,-0.464
2,U2G G6A C27U C66U A70G C71U,-0.203
3,G1A A43C C66U A69G A70G C71U,-0.293
4,U2G G6A A43C C66U A69G A70G,-0.257
5,G1A U2G G6A A43C C46U C66U A70U,-0.306
6,U2G G6A C46U C66A A70G,-0.056
7,G1A U2C G6A C46U C66U A70U C71U,-0.0901
8,G6A C27U A43C C46U C66U A70U,-0.183
9,U2G G6U C27U A43C C66A A69G A70G C71U,-0.371
10,G6A C66U C71U,-0.0335
11,G1A G6U A43C A69G A70U,-0.326
12,U2C G6U A43C C66A A69G A70G C71U,-0.0618
13,U2G G6A C27U A43C C66U A69G A70U,-0.326
14,G6U C27U C66A A69G A70U,-0.213
15,G1A G6U C27U A43C C46U A70G,-0.385
16,C27U C46U A69G A70U C71U,-0.248
17,G1A G6A C27U C66U A70U C71U,-0.461
18,G1A U2C G6A C46U C66U A70U,-0.182
19,U2G A43C C46U C66A,-0.101
20,G1A U2G A43C A69G C71U,-0.219
21,G1A U2C G6U C27U A43C C66U A69G A70G C71U,-0.117
22,G1A U2C C27U A43C C46U A70U C71U,-0.221
23,G1A C27U C46U C66U A69G A70G C71U,-0.255
24,U2G G6A C27U A43C C46U C66U A70U,-0.0122

row,Variant,yeast fitness (ln)
1,U2G A43C C46U C66U A69G A70G,-0.173
2,G1A U2G C27U A43C C46U A70G,-0.124
3,G6U A43C C66A C71U,-0.177
4,G1A U2G G6U C27U C46U A69G A70U C71U,-0.43
5,G1A U2G G6A C27U C66A A70U C71U,-0.457
6,U2G G6A C27U C46U A69G A70G C71U,-0.194
7,G1A G6A C27U A43C C46U A70U,-0.201
8,G1A U2G G6A C46U C66U A70U C71U,-0.00784
9,G1A U2G G6U C27U A43C C66U A69G C71U,-0.764
10,G1A G6U C46U C66A A70G,-0.225
11,U2G G6A C27U A69G A70U C71U,-0.383
12,U2G G6U A43C C46U A70G,-0.138
13,G1A G6A C27U A43C C46U C66A A70G C71U,-0.293
14,U2C G6A A43C A70U,-0.0469
15,G6U C27U C66A A69G A70U C71U,-0.378
16,G1A U2G C27U C46U C66A A70U,-0.138
17,U2G G6U C27U C46U A70G,-0.156
18,G6U A43C C46U A70G,-0.164
19,U2C A43C C66U A69G A70U,-0.263
20,U2G G6U C27U C46U C66U A70G,-0.176
21,U2C G6U C27U A43C C46U A70G C71U,-0.132
22,C27U A43C C46U C66A A69G A70U C71U,-0.366
23,G1A G6U A43C C46U C66A A69G C71U,-0.198
24,G1A U2G C27U C66U A70U,-0.174

row,Variant,yeast fitness (ln)
1,U2C G6U A43C C46U A69G A70U,-0.0621
2,G1A G6A C27U A43C A70G,-0.21
3,U2C C46U C66A C71U,-0.0793
4,G1A A43C C46U A69G A70G C71U,-0.13
5,G1A U2C G6A C27U C46U C66U A70G C71U,-0.00474
6,G1A U2G G6U C27U A69G A70G,-0.376
7,G1A G6A A43C C46U C66A A69G A70G C71U,-0.261
8,G1A C27U A43C C46U A69G A70G,-0.183
9,G1A U2G G6U C27U C66U A69G A70U C71U,-0.407
10,U2G G6U A43C C46U A69G C71U,-0.221
11,G1A G6U A43C C66A A70U C71U,-0.386
12,G1A G6A C27U A70U C71U,-0.23
13,U2G G6A C27U A70U,-0.283
14,G1A U2C A43C C46U A69G C71U,-0.175
15,G1A U2G A43C A70U C71U,-0.0335
16,G1A C46U C66A A70G,-0.0981
17,G1A U2G G6U C66A A70G C71U,-0.525
18,G6A A43C C66A A70G C71U,-0.275
19,G1A U2G G6A C27U A43C A69G A70U C71U,-0.484
20,G1A U2G G6U A43C C46U C66U C71U,-0.371
21,G1A U2C G6A C66U A70G,-0.00694
22,G1A G6U A43C C46U C66U A70G C71U,-0.278
23,G1A U2C C27U A43C C46U C66U A70G,-0.0953
24,U2C C27U C46U C66A A70G C71U,-0.181

row,Variant,yeast fitness (ln)
1,A43C C46U A70G,-0.00498
2,G1A U2G G6U A70U C71U,-0.22
3,C27U A43C C66U A70U,-0.147
4,U2C G6U C27U A43C C46U C66U A70G C71U,-0.225
5,U2C A43C A69G A70U,-0.235
6,U2G G6U A43C A69G A70U C71U,-0.433
7,G6U C27U C66A,-0.0293
8,U2C A43C C66U A70G C71U,-0.346
9,G1A G6A C27U A43C A69G A70U C71U,-0.684
10,G1A U2G G6U C27U A43C C46U A69G A70U,-0.463
11,G6A A43C C46U C66U,-0.00855
12,G6A C27U A43C A69G A70U C71U,-0.238
13,U2G G6A C27U A43C C46U C66A A70U,-0.115
14,G1A G6U A43C C66U A70G C71U,-0.424
15,U2C G6U C27U A43C C66U A70G,-0.366
16,G1A C27U A43C C46U C66U A70G C71U,-0.299
17,U2G A43C C66U A69G A70G C71U,-0.304
18,G1A G6A C46U C66A A69G A70G C71U,-0.151
19,A43C C66U A69G A70G,-0.166
20,U2C G6U A69G A70U,-0.117
21,U2C A43C C46U C66U,-0.0687
22,C27U A43C C46U C66A A69G A70G,-0.0756
23,U2G G6A C46U C66A A69G A70U,-0.0517
24,U2C C27U A43C C66U A70G,-0.232

row,Variant,yeast fitness (ln)
1,C27U A43C C46U A70G C71U,-0.209
2,U2C C27U C66A A69G A70U,-0.119
3,G1A U2G C27U A43C,-0.182
4,G1A U2G G6U A70G,-0.235
5,G1A U2C A70G C71U,-0.0141
6,G1A U2G G6U C27U C66A A69G A70U C71U,-0.404
7,G1A U2C G6U C27U C46U C66A A69G A70G C71U,-0.0613
8,C27U C46U C66U A70U,-0.0808
9,G1A U2G G6U A43C C66U A70G C71U,-0.419
10,U2C A43C C46U C66A C71U,-0.1
11,G6U C66U A69G A70G,-0.271
12,G1A U2C G6A C27U A43C A70U C71U,-0.186
13,C27U A43C C66U A69G A70U,-0.361
14,G1A U2C C46U A69G C71U,-0.134
15,G6U C27U A43C A70U C71U,-0.445
16,U2C G6A C27U A43C A69G A70G,-0.211
17,U2G G6U C27U A43C C66A A69G A70G,-0.219
18,U2G G6U C27U A43C C66U A69G,-0.31
19,G6U A43C C66A A70U C71U,-0.29
20,G1A G6U C27U C46U C66U A69G C71U,-0.595
21,U2C G6U C27U A43C C46U C66U A69G A70U C71U,-0.391
22,U2G C27U A69G C71U,-0.152
23,U2C G6U C46U C66U A70G,-0.0115
